Source: ChEMBL document CHEMBL5325429, “Antibacterial and antibiofilm activity of permanently ionized quaternary ammonium fluoroquinolones” (Eur J Med Chem, 2023)
Counter-ions that a name gives are not always drawn. Activity calls are given as the source filed them. The rule behind the calls is not given here.

Tests used:
[1] = tested on: Staphylococcus aureus; test: Antibacterial activity against Staphylococcus aureus ATCC 29213 assessed as bacterial growth inhibition incubated for 24 hrs by broth microdilution assay; type: functional
Procedure, shortened: (§1)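 Broth microdilution per CLSI. Colonies from overnight Mueller Hinton agar were suspended in 0.9% saline, set by densitometer, and diluted in cation-adjusted MHB to 1×10^6 CFU/mL. This was mixed 1:1 with compound and incubated 24 h at 37 °C. A600 was read versus untreated control and checked visually. Screen at 50 μM; compounds with ≥80% inhibition went to MIC testing at 75–0.78 μM. […] Two independent experiments, three technical replicates each.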

[2] = tested on: Pseudomonas aeruginosa; test: Antibacterial activity against Pseudomonas aeruginosa ATCC 27853 assessed as bacterial growth inhibition incubated for 24 hrs by broth microdilution assay; type: functional; procedure, shortened: as §1
[3] = tested on: Pseudomonas aeruginosa; test: Antibiofilm activity against Pseudomonas aeruginosa ATCC 15442 assessed as reduction in bacterial viability at 200 uM incubated for 18 hrs; type: functional, organism-based
Procedure, shortened: (§2)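 Biofilm viability by resazurin. 10^6 CFU/mL TSB culture was exposed to compound (50x DMSO stock) for 18 h at 37 °C with shaking at 220 rpm. Biofilm was washed once with PBS and stained with resazurin (1:20 in PBS) in the dark at 37 °C for about 1 h (P. aeruginosa) or about 30 min (S. aureus). Fluorescence ex 560/em 590 is given as % of untreated control.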

[4] = tested on: Pseudomonas aeruginosa; test: Antibiofilm activity against Pseudomonas aeruginosa ATCC 15442 assessed as reduction in bacterial biomass at 2.5 to 320 uM incubated for 18 hrs by crystal violet staining based assay; type: functional, organism-based; conditions: dose 2.5-320 µM
Procedure, shortened: (§3)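 Pre-exposure biofilm: 10^6 CFU/mL TSB culture with compound (50x DMSO stock), 18 h at 37 °C, shaken at 220 rpm. After the resazurin read, biofilms were ethanol-fixed for 15 min, dried, and stained 5 min with 100x-diluted crystal violet. After two water washes, dye was solubilised in 96% ethanol for about 1 h and read at A595. Total biomass is expressed as % of untreated control.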

[5] = tested on: Pseudomonas aeruginosa; test: Antibiofilm activity against Pseudomonas aeruginosa ATCC 15442 assessed as reduction in bacterial viability at 2.5 to 320 uM incubated for 18 hrs; type: functional, organism-based; conditions: dose 2.5-320 µM; procedure, shortened: as §2
[6] = tested on: Pseudomonas aeruginosa; test: Antibiofilm activity against Pseudomonas aeruginosa ATCC 15442 assessed as reduction in bacterial biomass at 1 to 200 uM incubated for 18 hrs by crystal violet staining based assay; type: functional, organism-based; conditions: dose 1-200 µM; procedure, shortened: as §3
[7] = tested on: Pseudomonas aeruginosa; test: Antibiofilm activity against Pseudomonas aeruginosa ATCC 15442 assessed as reduction in bacterial viability at 20 to 40 uM incubated for 18 hrs relative to control; type: functional; conditions: dose 20-40 µM; procedure, shortened: as §2
[8] = tested on: Pseudomonas aeruginosa; test: Antibiofilm activity against Pseudomonas aeruginosa ATCC 15442 assessed as reduction in bacterial biomass at 40 to 80 uM incubated for 18 hrs by crystal violet staining based assay relative to control; type: functional; design: scale not given: the % may be the effect or the level left; conditions: dose 40-80 µM; procedure, shortened: as §3
[9] = tested on: Staphylococcus aureus; test: Antibiofilm activity against Staphylococcus aureus assessed as inhibition of biofilm formation at 2.5 to 5 uM incubated for 18 hrs relative to control; design: scale not given: the % may be the effect or the level left; conditions: dose 2.5-5 µM

| Compound | MIC [1] | MIC [2] | also measured |
| --- | --- | --- | --- |
| CCn1cc(C(=O)O)c(=O)c2cc(F)c(N3CC[N+](C)(C)CC3)nc21 | 50 µM | > 50 µM |  |
| O=C(O)c1cn(C2CC2)c2cc(N3CCNCC3)c(F)cc2c1=O [CIPROFLOXACIN HYDROCHLORIDE] | 1.36 µM | 2.72 µM | Activity [3]: Active; Activity [4]: Active; Activity [5]: Active; Activity [6]: inactive |
| CCn1cc(C(=O)O)c(=O)c2cc(F)c(N3CC[N+]4(CC3)CN3C(=N4)C(C(=O)O)=Cc4ccccc43)nc21.[I-] |  |  | Activity [7]: >90%; Activity [8]: >90%; Activity [9]: >90% |
| CCn1cc(C(=O)O)c(=O)c2cc(F)c(N3CC[N+](C)(C)CC3)cc21 | 25 µM | > 50 µM |  |
| CCn1cc(C(=O)O)c(=O)c2cnc(N3CC[N+](C)(C)CC3)nc21 | > 50 µM | > 50 µM |  |
